According to ChEMBL document CHEMBL1153083, “Antiprotozoal, anticancer and antimicrobial activities of dihydroartemisinin acetal dimers and monomers” (Bioorg Med Chem, 2009):
Active and inactive are the calls of the source. The rule behind the calls is not given here.

Experiments:
[1] = tested on: Aspergillus fumigatus; assay: Antifungal activity against Aspergillus fumigatus ATCC 90906 by modified CLSI/NCCLS method; format: functional, organism-based
[2] = tested on: Nakaseomyces glabratus; assay: Antifungal activity against Candida glabrata ATCC 90030 by modified CLSI/NCCLS method; format: functional, organism-based
[3] = Selectivity index, ratio of TC50 for african green monkey (Cercopithecus aethiops) Vero cells to IC50 for Plasmodium falciparum W2; format: toxicity, cell-based
[4] = tested on: Plasmodium falciparum; assay: Antiplasmodial activity against Plasmodium falciparum D6 infected in RBCs by parasitic LDH release assay; format: functional, organism-based
Procedure, shortened: (§1)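 Infected erythrocytes at 2% parasitemia and 2% hematocrit, in RPMI 1640 with 10% human serum and amikacin 60 μg/mL, were exposed to serial dilutions under N2/O2/CO2 (90:5:5) at 37°C for 72 h. LDH was read with Malstat reagent (30 min), then NBT/PES in the dark (60 min), stopped with 5% acetic acid, at 650 nm. IC50 came from percent growth dose-response curves.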

[5] = tested on: Cryptococcus neoformans; assay: Antifungal activity against Cryptococcus neoformans ATCC 90113 by modified CLSI/NCCLS method; format: functional, organism-based
[6] = Toxicity against pig LLC-PK11 cells after 48 hrs by neutral red assay; format: cell-based, Sus scrofa; conditions: for CC50 at 48 h: LLC-PK11 cells, read-out: TC50; for TC50: llc-pk11, 48 h
Procedure, shortened: (§2)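 Cells seeded at 25,000 per well and incubated 24 h, then exposed to samples for 48 h. Viable cells were counted by neutral red, with DMSO as vehicle control. IC50 or TC50 values were derived from logarithmic plots of growth inhibition versus concentration.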

[7] = tested on: Mycobacterium intracellulare; assay: Antibacterial activity against Mycobacterium intracellular ATCC 23068 by Franzblau method; format: functional, organism-based
[8] = tested on: SK-OV-3; assay: Cytotoxicity against human SKOV3 cells after 48 hrs by neutral red assay; format: functional, cell-based; conditions: sk-ov-3; procedure, shortened: as §2
[9] = (§3) Toxicity against african green monkey Vero cells after 48 hrs by neutral red assay; format: cell-based; conditions: chlorocebus sabaeus, Vero cells; read-out: TC50; procedure, shortened: as §2
[10] = tested on: KB; assay: Cytotoxicity against human KB cells after 48 hrs by neutral red assay; format: functional, cell-based; procedure, shortened: as §2
[11] = tested on: Leishmania donovani; assay: Antileishmanial activity against Leishmania donovani promastigotes after 48 hrs by alamar blue assay; format: functional, organism-based; conditions: for IC50: read-out: IC50
[12] = tested on: Candida albicans; assay: Antifungal activity against Candida albicans ATCC 90028 by modified CLSI/NCCLS method; format: functional, organism-based
[13] = tested on: Staphylococcus aureus; assay: Antibacterial activity against methicillin-resistant Staphylococcus aureus ATCC 43300 by modified CLSI/NCCLS method; format: functional, organism-based
[14] = Selectivity index, ratio of TC50 for african green monkey (Cercopithecus aethiops) Vero cells to IC50 for Plasmodium falciparum D6; format: toxicity, cell-based
[15] = Toxicity against african green monkey Vero cells; format: cell-based; conditions: chlorocebus sabaeus; procedure, shortened: as §2
[16] = tested on: Pseudomonas aeruginosa; assay: Antibacterial activity against Pseudomonas aeruginosa ATCC 27853 by modified CLSI/NCCLS method; format: functional, organism-based
[17] = tested on: Pichia kudriavzevii; assay: Antifungal activity against Candida krusei ATCC 6258 by modified CLSI/NCCLS method; format: functional, organism-based
[18] = tested on: Escherichia coli; assay: Antibacterial activity against Escherichia coli ATCC 35218 by modified CLSI/NCCLS method; format: functional, organism-based
[19] = tested on: Staphylococcus aureus; assay: Antibacterial activity against Staphylococcus aureus ATCC 29213 by modified CLSI/NCCLS method; format: functional, organism-based
[20] = tested on: Plasmodium falciparum; assay: Antiplasmodial activity against Plasmodium falciparum W2 infected in RBCs by parasitic LDH release assay; format: functional, organism-based; procedure, shortened: as §1
[21] = tested on: SK-MEL; assay: Cytotoxicity against human SK-MEL cells after 48 hrs by neutral red assay; format: functional, cell-based; procedure, shortened: as §2
[22] = tested on: BT-549; assay: Cytotoxicity against human BT549 cells after 48 hrs by neutral red assay; format: functional, cell-based; procedure, shortened: as §2
[23] = tested on: Vero; assay: as §3; format: cell-based; conditions: chlorocebus sabaeus, vero, 48 h; procedure, shortened: as §2
[24] = Homo sapiens, KB, 48 h, read-out: IC50
[25] = Homo sapiens, SK-MEL, 48 h, read-out: IC50
[26] = Homo sapiens, BT-549, 48 h, read-out: IC50
[27] = Aspergillus fumigatus, ATCC 90906, read-out: IC50
[28] = Candida albicans, ATCC 90028, read-out: IC50

C[C@H]1[C@@H](OCC[C@@H](CO[C@H]2O[C@@H]3O[C@@]4(C)CC[C@H]5[C@H](C)CC[C@@H]([C@H]2C)[C@@]35OO4)O[C@H]2O[C@@H]3O[C@@]4(C)CC[C@H]5[C@H](C)CC[C@@H]([C@H]2C)[C@@]35OO4)O[C@@H]2O[C@@]3(C)CC[C@H]4[C@H](C)CC[C@@H]1[C@@]24OO3
IC50 [1]: Not Active
IC50 [2]: Not Active
selectivity ratio [3]: 22
IC50 [4]: 0.298 µM
IC50 [5]: 16.6 µM
CC50 at 48 h [6]: 0.07 µM
IC50 ([7]; Mycobacterium intracellulare, ATCC 23068, read-out: IC50): > 22.1 µM
IC50 [8]: Not Active
CC50 at 48 h [9]: > 1.1 µM
IC50 [10, 24]: 0.11 µM
IC90 ([11]; Leishmania donovani, 48 h): 44.2 µM
IC50 ([11]; Leishmania donovani, 48 h): 5 µM
IC50 [12]: Not Active
IC50 [13]: Not Active
selectivity ratio [14]: 18
CC50 [15]: 5.25 µM
IC50 [16]: Not Active
IC50 [17]: Not Active
IC50 [18]: Not Active
IC50 [19]: Not Active
IC50 [20]: 0.243 µM
IC50 [21, 25]: 0.24 µM
IC50 [22, 26]: 0.06 µM

C[C@H]1[C@@H](OC[C@@H]2O[C@@H]2CO[C@H]2O[C@@H]3O[C@@]4(C)CC[C@H]5[C@H](C)CC[C@@H]([C@H]2C)[C@@]35OO4)O[C@@H]2O[C@@]3(C)CC[C@H]4[C@H](C)CC[C@@H]1[C@@]24OO3 (relative stereo)
IC50 [1, 27]: > 31.4 µM
IC50 ([2]; Nakaseomyces glabratus, ATCC 90030, read-out: IC50): > 31.4 µM
selectivity ratio [3]: > 159
IC50 [4]: 0.0455 µM
IC50 [5]: 31.4 µM
CC50 at 48 h [6]: 0.68 µM
IC50 [7]: Not Active
IC50 [8]: Not Active
CC50 at 48 h [9]: > 1.57 µM
IC50 [10, 24]: 0.47 µM
IC90 ([11]; Leishmania donovani, 48 h): 47.1 µM
IC50 ([11]; Leishmania donovani, 48 h): 3.9 µM
IC50 [12, 28]: > 31.4 µM
IC50 [13]: Not Active
selectivity ratio [14]: > 164
CC50 [15]: > 7.47 µM
IC50 ([16]; Pseudomonas aeruginosa, ATCC 27853, read-out: IC50): > 31.4 µM
IC50 [17]: Not Active
IC50 [18]: Not Active
IC50 [19]: Not Active
IC50 [20]: 0.0471 µM
IC50 [21, 25]: 0.22 µM
IC50 [22, 26]: 0.3 µM

C[C@H]1[C@@H](OC[C@@H](O)[C@@H](O)CO[C@H]2O[C@@H]3O[C@@]4(C)CC[C@H]5[C@H](C)CC[C@@H]([C@H]2C)[C@@]35OO4)O[C@@H]2O[C@@]3(C)CC[C@H]4[C@H](C)CC[C@@H]1[C@@]24OO3 (relative stereo)
IC50 [1, 27]: 30.5 µM
selectivity ratio [3]: > 1400
IC50 [4]: 0.0067 µM
IC50 [5]: 1.22 µM
TC50 [6]: Not Active
IC50 [7]: Not Active
IC50 [8]: Not Active
TC50 [23]: Not Active
IC50 ([10]; kb): Not Active
IC90 ([11]; Leishmania donovani, 48 h): 22.9 µM
IC50 [12, 28]: 6.11 µM
IC50 [13]: Not Active
selectivity ratio [14]: > 1080
CC50 [15]: > 7.26 µM
IC50 [16]: Not Active
IC50 ([18]; Escherichia coli, ATCC 35218, read-out: IC50): 15.3 µM
IC50 [20]: 0.0052 µM
IC50 ([21]; sk-mel): Not Active
IC50 ([22]; bt-549): Not Active

C[C@H]1[C@@H](OC/C=C\CO)O[C@@H]2O[C@@]3(C)CC[C@H]4[C@H](C)CC[C@@H]1[C@@]24OO3
IC50 [1]: Not Active
selectivity ratio [3]: > 1760
IC50 [4]: 0.0062 µM
IC50 [5]: 0.56 µM
TC50 [6]: Not Active
IC50 [7]: Not Active
IC50 [8]: Not Active
TC50 [23]: Not Active
IC50 ([10]; kb): Not Active
IC90 [11]: inactive
IC50 ([11]; Leishmania donovani, 48 h): 42.3 µM
IC50 [12]: Not Active
IC50 [13]: Not Active
selectivity ratio [14]: > 2160
CC50 [15]: > 13.4 µM
IC50 [16]: Not Active
IC50 [18]: Not Active
IC50 [20]: 0.0076 µM
IC50 ([21]; sk-mel): Not Active
IC50 ([22]; bt-549): Not Active
